# Screening data deposited in PubChem BioAssay by several laboratories.
# ERa coact pot – ER-alpha (human) coactivator binding potentiation | P03372 | TR-FRET ERalpha-LBD/SRC-Cy5 coactivator binding, 2 h; 100 = basal binding, no effect | coactivator binding (% of control), % at 25.6 µM | hit rate 1.3% among 86,000; in the data active = activity above about 200%;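 note: binding measured in presence of low estradiol as agonist stimulus; 0% = peptide alone without receptor and 100% = receptor with peptide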
# Target sequence (P03372 whole entry, looked up, the tested form may be a part): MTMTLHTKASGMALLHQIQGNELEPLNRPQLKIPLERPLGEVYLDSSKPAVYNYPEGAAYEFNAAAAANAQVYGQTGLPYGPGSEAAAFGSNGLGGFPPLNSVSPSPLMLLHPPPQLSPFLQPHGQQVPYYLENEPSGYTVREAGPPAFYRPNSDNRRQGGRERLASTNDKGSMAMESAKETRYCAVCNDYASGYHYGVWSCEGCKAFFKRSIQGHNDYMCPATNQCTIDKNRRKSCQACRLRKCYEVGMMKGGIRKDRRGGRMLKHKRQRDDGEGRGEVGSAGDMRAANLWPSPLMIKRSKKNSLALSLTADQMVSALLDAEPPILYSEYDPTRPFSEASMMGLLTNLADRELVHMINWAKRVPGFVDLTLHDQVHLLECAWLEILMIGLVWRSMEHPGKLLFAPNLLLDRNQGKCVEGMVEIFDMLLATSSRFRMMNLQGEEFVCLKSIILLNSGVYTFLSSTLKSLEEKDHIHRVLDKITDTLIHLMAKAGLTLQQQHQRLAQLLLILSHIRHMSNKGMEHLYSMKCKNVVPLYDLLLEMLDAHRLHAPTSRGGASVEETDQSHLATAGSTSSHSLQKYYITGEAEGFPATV
# ERa SRC1 inh – blocks coactivator binding to human estrogen receptor alpha; TR-FRET ER-alpha LBD / SRC-1 peptide, estradiol-bound; inhibition, % at 25.6 µM; P03372; AID 629; hit rate 1.7% among 86,000; in the data active = inhibition above about 50%;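 note: 0% = receptor plus peptide control and 100% = peptide only without receptor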
# SF-1 act – activators of human nuclear receptor SF-1; Q13285; AID 522; hit rate 1.9% among 65,000; CHO-K1 Gal4-SF-1 LBD luciferase reporter; % increase over DMSO SF-1-specific signal; activation, % at 10 µM;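 active = activation above the mean activation of all tested compounds plus 3 SD, cut at about 50% in these data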
#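 Material: Gal4–SF-1 LBD one-hybrid luciferase reporter in CHO-K1 cells | Amount: 4,000 cells per well | Compound dosing: 10 µM single point, 1% DMSO | Schedule: 20 h compound treatment, 37 °C | Measured by: SteadyLite luciferase luminescence | Evaluation: Percent activation versus DMSO | Control set: DMSO-treated SF-1-transfected cells as negative, DMSO-treated mock-transfected cells lacking SF-1 as background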
# RORA act – RORA (human) activation; activation, % at 10 µM; CHO-K1 Gal4-RORA LBD luciferase reporter, luminescence; percent increase over mock-subtracted basal signal; hit rate 1.5% among 65,000; P35398;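 active = activation above the mean of all tested compounds plus 3 SD, cut at about 49% in these data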;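 note: 0% = DMSO-treated RORA cells and 100% = added signal equal to DMSO minus mock-transfected cells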
# BAP1 block – human BAP1 deubiquitinase inhibition. calls only at 20 µM. recombinant BAP1, Ub-AMC hydrolysis fluorescence kinetic; hits give low values. hit rate 0.48% among 72,000. Q92560;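 active = activity remaining at or below 50% of control, provided the compound also passes the data quality filters; inactive = the rest, including low values that fail the filters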;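 note: 100% = DMSO wells rate and 0% = substrate alone blank rate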
# ERb coact inh – ER-beta (human) coactivator binding inhibition; Q92731; TR-FRET ER-beta LBD / SRC1-Cy5 peptide binding; receptor agonist-loaded with 1 µM estradiol; inhibition, % at 25.6 µM; hit rate 1.3% among 86,000; AID 633;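 active = compounds whose percent inhibition of the receptor-coactivator binding signal exceeds about 50% in the single-dose screen, limit read from the data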;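 note: 0% = receptor plus peptide wells without compound and 100% = peptide-only wells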
# Active calls of the source: *; i = inactive; . = no result given; [ ] = another dose, or the depositor's remark. Shown are actives, neighbours in structure and some others; about 5.1% of the full set was active somewhere.
SMILES,ERa coact pot,ERa SRC1 inh,SF-1 act,RORA act,BAP1 block,ERb coact inh
CCCc1cc(C(=O)NCc2ccc(OC)cc2)no1,99.6,4.5,29.1,49.4*,i,-7.2
Cc1cccc(-n2c(SCc3cc(=O)n4c(C)cccc4n3)nc3[nH]ncc3c2=O)c1,82.1,-5.9,.,.,.,53.1*
COc1cc(C)c(C(C)C)cc1S(=O)(=O)n1cnc(C)c1,93.6,0.1,14.7,79.8*,i,-10.5
COc1ccc2sc(NC(=O)CC(C)C)nc2c1,112.8,-4.5,65.5*,23.1,i,-4.9
COc1ccc(Cl)cc1NC(=O)c1cc2n(n1)C(C(F)(F)F)CC(c1ccco1)N2 (configuration not stated),.,.,.,.,i,.
CC(=O)c1c(C)nn(CC(O)Cn2c3c(c4cc(C)ccc42)CCCC3=O)c1C (configuration not stated),98.6,-6.1,20.4,-7.5,i,-11.7
CC(C)(C)c1ccc(-c2nnc3sc(-c4ccccn4)nn23)cc1,262.3*,23.2,-7.6,-25.1,i,31.1
CCOC(=O)CCn1nc(-c2ccc(Cl)cc2)cc1N,104.8,-9.1,70.0*,41.4,i,-0.7
CN(Cc1ccccc1)c1ncnc2c1cnn2-c1ccccc1,106.9,-0.5,23.1,42.9,i,-8.9
O=C(c1ccccc1)c1cccc(NC(=O)c2ccc(Br)o2)c1,104.0,2.8,.,.,.,0.6
CCc1nnc(NC(=O)CSc2nc3c(cc2C#N)CCCC3)s1,510.4*[fluorescence artefact?],-19.6,78.5*,48.4,i,-10.0
Cc1ccc(NC2OCC(O)C(O)C2O)cc1[N+](=O)[O-] (configuration not stated),.,.,.,.,i,.
Nc1nc(-c2ccc3c(c2)CCCC3)cs1,107.4,-67.8,37.0,75.6*,.,-10.7
CCOC(=O)C1=C(C)NC(=O)NC1c1ccco1 (configuration not stated),61.3,48.2,-8.7,2.5,.,66.1*
O=C(CSc1nnc(-c2cccnc2)n1-c1ccccc1)Nc1ccccn1,102.8,-5.0,15.2,-13.6,i,-1.0
COC(=O)c1ccsc1NC(=O)CSc1nnnn1-c1ccccc1SC,262.6*[fluorescence artefact?],-18.7,-6.3,-14.5,i,-8.9
c1ccc2nc3c(nc2c1)c1ccccc1n3CCN1CCOCC1,121.7,-3.6,91.3*,14.1,i,3.1
Cc1ccc(C(=O)Nc2cc(C34CC5CC(CC(C5)C3)C4)ccc2C)cc1,.,.,.,.,i,.
COc1cc2cc3c(N)c(C(=O)NCc4ccco4)sc3nc2cc1OC,99.6,1.1,43.7,80.4*,i,15.6
O=C1CC(c2ccco2)=Nc2ccccc2N1,106.4,-3.9,21.3,-0.5,i,-10.7
CCOC(=O)c1c(NC(=O)CSc2nnc(-c3ccccc3)o2)sc(C(C)=O)c1C,318.8*,-6.1,.,.,.,-6.6
CSc1nc(SCC(=O)NCc2ccco2)c2c3c(sc2n1)CN(C)CC3,58.1,51.9*[fluorescence artefact?],9.1,-2.0,.,35.4
CC=CCOC(=O)C1=C(C)NC(=O)NC1c1ccc(CC)cc1 (configuration not stated),.,.,.,.,i,.
O=C(c1ccccc1)c1c[nH]c2cc3c(cc2c1=O)OCCO3,92.3,-0.5,50.0*,40.4,i,-2.1
Nc1nc(N)c2sc3nc4c(cc3c2n1)CCC4,.,.,57.1*,56.1*,i,.
SMILES,ERa coact pot,ERa SRC1 inh,SF-1 act,RORA act,BAP1 block,ERb coact inh
O=c1oc2ccccc2n1CCCOc1ccccc1,127.7,1.2,57.4*,49.3*,i,-7.8
COc1ccccc1NC(=O)c1cccs1,.,.,-5.0,2.8,i,.
Clc1ccccc1-c1nc(-c2ccccc2)n[nH]1,103.8,-17.3,18.3,60.9*,i,-19.5
Cc1c(-c2ccccc2)n(C)c2ccccc12,.,.,.,.,i,.
CN1CCN(C(=O)C(Cc2ccccc2)NS(=O)(=O)c2ccc3c(c2)CCC(=O)N3)CC1 (configuration not stated),119.2,-6.2,6.7,-12.0,i,-3.4
CCOC(=O)CCNCC1COc2ccccc2O1 (configuration not stated),86.6,2.9,12.0,-1.7,i,4.0
CCc1nc(N2CCN(C(=O)c3ccco3)CC2)c2oc3ccccc3c2n1,92.8,1.9,3.2,5.6,i,1.1
CCOc1ccc(-c2nnn(CC(=O)c3ccc4c(c3)OCCO4)n2)cc1OCC,385.5*[fluorescence artefact?],13.1,-1.4,7.4,i,26.2
O=C1CCCCCN1Cc1nnc(SCc2nc3ccccc3s2)n1-c1ccccn1,109.6,-17.8,78.7*,60.7*,.,5.6
Cc1ccccc1Nc1nnc(SCC(=O)NC(=O)NCc2ccco2)s1,102.4,75.1*,-0.5,-16.9,.,56.3*[fluorescence artefact?]
CCCCCCN1CC(O)=C(c2nc3ccccc3[nH]2)C1=N,244.1*[fluorescence artefact?],60.7*[fluorescence artefact?],29.1,47.4,.,45.7
COc1ccc(-c2nc(C#N)c(NCCc3ccccc3)o2)cc1OC,104.9,5.0,77.7*,69.6*,i,4.2
Cc1ccc(C(=O)/C=C/Nc2ccccn2)cc1,114.8,-2.9,-82.8,-89.6,i,-9.1
CC(/C=C/c1ccc2c(c1)OCO2)=N\NC(=O)c1cccc([N+](=O)[O-])c1,58.2,68.0*[fluorescence artefact?],.,.,.,17.2
Cc1ccc(NC2c3ncccc3C(=O)N2c2ccccc2C)cc1C (configuration not stated),542.8*[fluorescence artefact?],-45.3,10.8,-10.3,i,20.8
Cc1cc(-n2ccnc2)n2c(nc3ccccc32)c1C#N,69.2,3.9,.,.,.,5.8
COc1cc(-c2cc(C(F)(F)F)n3ncc(C(=O)Nc4ccc(Cl)cc4)c3n2)cc(OC)c1OC,.,.,.,.,i,.
O=C1c2ccccc2-c2c1c(-c1ccccc1[N+](=O)[O-])nc1ccc3ccccc3c21,.,.,.,.,i,.
Oc1cccc(Oc2ccccc2)c1,.,.,.,.,i,.
CC(=O)c1cccc(NC(=O)c2cc(C(C)C)on2)c1,139.5,-1.3,74.0*,54.6*,i,-0.1
Cc1cc2nn(-c3ccccc3)nc2cc1NC(=O)c1ccc(-c2ccc([N+](=O)[O-])cc2)o1,.,.,.,.,i,.
O=C(NCC1CCCO1)c1cc(-c2ccccc2)on1 (configuration not stated),110.1,-8.4,67.5*,90.6*,i,-5.1
Cc1ccc(Nc2nnc(-c3cc4ccccc4oc3=O)s2)cc1,.,.,.,.,i,.
CC(C)CCn1c(CO)nc2ccccc21,.,.,.,.,i,.
Cc1cc(-c2nc3cccnc3s2)ccc1NS(=O)(=O)c1ccc2c(c1)OCCO2,204.1*[fluorescence artefact?],9.9,.,.,.,15.9
CCn1c(SCC(=O)N2CCOCC2)nc2sc3c(c2c1=O)CCCC3,108.6,8.3,-5.3,-7.8,i,-0.4
Cc1ccc(NC2=Nc3ccccc3CC2)cc1,106.2,-8.5,.,.,.,-8.1
Cc1cc(-c2ccccc2)nc2cc(C(=O)N(Cc3ccccc3)Cc3ccccc3)nn12,204.4*,-11.2,.,.,.,-5.8
NC(=O)c1cc2c(ccc3ccccc32)oc1=Nc1cccc2ccccc12,.,.,.,.,i,.
